Screening results (PubChem)
Rows were chosen to be rich in hits. Some 2.5% of all compounds tested hit in one or more screens of this group.
Pemphigus Ab inh – blocks pemphigus antibody binding to human desmoglein-3 | P32926 | DSG3-coupled beads, scFv-anti-DSG3-GFP binding, flow cytometry; hits give low values | binding (percent of control), % at 10 µM | 0.48% of 310,000 active;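 active means binding more than 3 SD below its plate's average and above zero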;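 further: hits lower antibody fragment binding to DSG3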
SUMO1-SIM PPI – modulators of human SUMO1-mediated protein-protein interactions; P63165; SUMO1 binding to a labelled peptide, TR-FRET, 1 h; inhibition, % at 20 µM; 0.33% of 360,000 active; AID 602429; in the data active means inhibition above about 37%
Target sequence (P63165 whole entry, looked up): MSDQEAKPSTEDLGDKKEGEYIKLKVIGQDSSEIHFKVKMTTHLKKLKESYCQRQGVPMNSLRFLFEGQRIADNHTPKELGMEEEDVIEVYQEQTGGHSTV
UHRF1 binding – UHRF1 methyl-DNA binding inhibition. Q96T88. UHRF1 binding to methylated oligo, TR-FRET. inhibition, % at 4.4 µM. 0.75% of 370,000 active; in the data active means inhibition above about 21%;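 further: UHRF1 SRA domain binding a hemimethylated CpG hairpin DNA probe; 0% = median of test compound wells and 100% = reference inhibitor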
MBD2 DNA inh – MBD2-methylated oligo binding inhibition. 0.31% of 370,000 active. inhibition, % at 4.4 µM. TR-FRET, MBD2 binding to methylated oligonucleotide. AID 686964; in the data active means inhibition above about 13%
Target sequence (Q9UBB5 whole entry, looked up): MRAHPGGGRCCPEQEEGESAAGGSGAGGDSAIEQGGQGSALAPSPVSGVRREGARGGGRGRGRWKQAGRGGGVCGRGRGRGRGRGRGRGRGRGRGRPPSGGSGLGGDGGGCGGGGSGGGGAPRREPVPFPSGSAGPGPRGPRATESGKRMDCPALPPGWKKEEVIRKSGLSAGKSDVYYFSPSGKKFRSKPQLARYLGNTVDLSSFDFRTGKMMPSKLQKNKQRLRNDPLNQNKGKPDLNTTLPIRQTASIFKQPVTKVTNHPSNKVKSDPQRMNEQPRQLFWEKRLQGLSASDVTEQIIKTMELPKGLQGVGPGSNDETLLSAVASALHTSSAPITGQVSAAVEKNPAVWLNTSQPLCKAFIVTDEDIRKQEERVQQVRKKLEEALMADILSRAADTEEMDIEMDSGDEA
DNMT1 block – DNMT1 (human) enzyme inhibition; AID 588458; 0.83% of 360,000 active; P26358; DNMT1 molecular beacon, Hinp1I cleavage, fluorescence; inhibition (reported as % activation of signal), % at 10 µM; in the data active means inhibition above about 50%
NS3 helicase inh – blocks Hepatitis C virus NS3 helicase unwinding | NS3 helicase DNA unwinding, Cy5 molecular beacon fluorescence | 0.56% of 290,000 active | inhibition, % at 10.9 µM | AID 1800;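 active means inhibition above the mean of all tested compounds plus 3 SD, set per campaign, cut at about 35% in these data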;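 further: 0% = DMSO wells and 100% = thioflavine S control wells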
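System: Hepatitis C virus NS3 helicase domain fragment enzyme | Reagent: Annealed dual-labelled DNA beacon duplex, ATP-started | Compound dosing: 10.9 µM single point, 0.8% DMSO | Incubation: 1 h reaction at 25 °C, ATP-initiated | Technique: Cy5 fluorescence | Evaluation: Percent inhibition from t60/t0 fluorescence ratio | Benchmarks: Low DMSO, high thioflavine S at 110 µM | Replication: Singlicate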
* = called active by the depositor; · = not tested or not shown.

SMILES	Pemphigus Ab inh	SUMO1-SIM PPI	UHRF1 binding	MBD2 DNA inh	DNMT1 block	NS3 helicase inh
O=C(c1c(F)cccc1F)N1CCC(n2nnc3cc(C(F)(F)F)ccc32)CC1	·	5	-3	-3	1	4
CCCCC(=O)Nc1ccc(NC(=O)c2cnccn2)cn1	101	-3	3	0	-4	6
O=C(/C=C/c1ccccc1)c1c[nH]c2ccccc12	64*	-6	-1	1	4	-11
CC1(C(=O)Nc2ccc3nc[nH]c3c2)CCN1C(=O)Cc1ccc(-c2ccccc2)cc1 (stereo not given)	·	7	7	6	-7	·
CC(=O)c1c(O)cc(=O)n(-c2ccccc2)c1-c1ccc(Cl)cc1	135	1	0	6	10	3
COc1ccc(NC(=O)COC(=O)CCc2ccc(S(=O)(=O)N3CCOCC3)cc2)cc1Cl	128	8	95*	5	9	·
CCOC(=O)c1c(-c2ccccc2)c2cc(OC)ccc2n1CCCN(C)C	121	-2	26*	-1	-2	-60
O=C(CC1SC(N2CCCCC2)=NC1=O)Nc1ccc(C(=O)O)cc1 (stereo not given)	97	4	0	-6	6	·
CC1CC(C)CN(C(=O)C2CCCN(c3ncnc4c3nc3n4CCCCC3)C2)C1 (stereo not given)	·	9	-2	1	0	3
COc1ccc(NC(=O)CSc2nnc(-c3ccco3)n2N)cc1Cl	102	2	22*	-1	1	6
Cc1cccc(C2=NC(C(F)(F)F)(C(F)(F)F)c3c(n(-c4ccc(F)cc4)c(=O)[nH]c3=O)N2)c1	103	5	-1	-2	-2	4
O=C(CCCn1c(=O)[nH]c2ccccc2c1=O)NCCSCc1ccccc1	23*	2	1	-1	1	-2
COCCNC(=O)CN(C(=O)Cn1nnc2ccccc21)c1ccc(F)c(Cl)c1	121	-2	81*	10	3	-5
CN(C(=O)c1cccc(NC(=O)Cc2ccc(NC(=O)C3CCN(C(=O)C4CCC4)CC3)cc2)c1)C1CC1	105	2	2	1	5	·
COc1ccc(OC)c(NC(=O)NCCN2CCN(c3ccccc3)CC2)c1	92	9	2	8	-3	-24
CC(C)(C)NC(=O)C(c1ccccc1)N(C(=O)CNC(=O)c1cccs1)c1cccnc1 (stereo not given)	110	6	-1	0	3	11
CCOC(=O)c1c(N2C(=O)Nc3ccccc3N2O)n[nH]c1-c1cccc(Cl)c1	96	19	1	2	13	0
COc1ccc(N=C2S/C(=C\c3ccc(OCC(=O)O)cc3)C(=O)N2CCc2c[nH]c3ccccc23)cc1	46*	98*	-1	-1	-21	-14
CCNC(=O)/C=C1\NC(C)(C)Cc2c1ccc1ccccc21	78	-6	22*	10	-7	-6
CCOc1ccc(/C=N/NC(=O)c2nnn(-c3nonc3N)c2COc2ccc(F)cc2)cc1	·	-1	0	-1	11	-2
CC(=O)N1CCCc2cc(S(=O)(=O)CCC(=O)N3CCN(c4cccc(C)c4)C(C)C3)ccc21 (stereo not given)	94	8	1	-1	33	-1
O=C(Cn1ncc2c(=O)oc3ccccc3c21)NCC1COc2ccccc2O1 (stereo not given)	88*	2	0	-1	6	-4
Cc1ccc(S(=O)(=O)N(C)C)cc1NC(=O)C1CCCCC1	63*	2	-1	-5	1	7
CCc1ccc(/C=C2/SC(=S)N(CCC(=O)Nc3ccc(C(=O)O)cc3)C2=O)cc1	·	85*	0	1	11	3
Cc1ccc(CN(c2ccc(C(=O)NCc3ccccn3)cc2)S(C)(=O)=O)cc1	117	-4	-7	-4	0	-1
SMILES	Pemphigus Ab inh	SUMO1-SIM PPI	UHRF1 binding	MBD2 DNA inh	DNMT1 block	NS3 helicase inh
CCCCc1cn([C@@H](CCCCN)C(=O)N2CCNCC2)nn1	109	-18	24*	6	15	3
COc1ccc(N2CCN(Cc3cc(=O)oc4cc5c(cc34)CCCC5)CC2)cc1	·	-4	-1	2	56*	2
Nc1[nH]c(C(=O)c2ccc(Br)cc2)c(-c2ccc(Br)cc2)c1C(=O)NCc1ccc(-c2ccccc2)cc1	·	·	2	4	·	·
Cn1c(SCC(=O)Nc2ccccc2)nc2ccccc2c1=O	113	0	-1	5	0	-6
O=S(=O)(c1ccc(Br)cc1)N1CCCN(Cc2cccc(F)c2)CC1	101	-2	62*	-3	-2	-11
COC(=O)c1ccc(OC(=O)/C=C/c2ccco2)cc1	103	-34	3	0	17	-1
CCn1c(=O)cc(SCC(=O)NCCCN2CCN(c3ccc(F)cc3)CC2)c2ccccc21	104	3	21*	-2	-2	-45
O=C1c2cccnc2-c2ncccc21	106	-33	-1	2	1	-3
Cc1c(CCC(=O)O)c(=O)oc2c(C)c(OCc3cc4c(cc3Cl)OCO4)ccc12	90	81*	0	-1	2	23
CC1=C(SCc2ccccc2)C(=O)c2ccccc2C1=O	94	21	3	-17	76*	·
CCC(C(=O)NCc1ccc(F)cc1)N(Cc1ccco1)C(=O)c1snc(C(N)=O)c1N (stereo not given)	99	-10	1	-2	-2	5
COc1cccc(OC)c1C(=O)Oc1ccc2c(c1)O/C(=C\c1ccncc1)C2=O	98	-5	37*	-5	-10	-13
O=Nc1c(-c2c(O)[nH]c3cc(Br)ccc23)[nH]c2ccccc12	·	44*	-5	-5	-30	-23
O=C(CSCc1cccc(Br)c1)N=Nc1c(O)[nH]c2ccccc12	·	-21	0	0	0	-10
CSc1ccccc1OCc1cc(C(=O)NCCC2=CCCCC2)no1	25*	-2	0	2	-1	-2
CC(C)N(CC#CCC(O)(c1ccccc1)C1CCCC1)CCO (stereo not given)	97	1	28*	11	9	-8
COc1ccc(OC)c(NC(=O)COC(=O)CCS(=O)(=O)c2ccc(Cl)cc2)c1	·	0	21*	4	0	·
O=C(Nc1ccc(C(=O)NCCCN2CCN(c3ccc(F)cc3)CC2)cc1)C1=CSCCO1	95	-7	-2	-3	-2	-20
Nc1c(N2CCCC2)cc(Cl)c2nonc12	99	37	·	·	78*	9
COc1ccc2c(C)cc(SCC(=O)Nc3nsc(-c4ccc(C)cc4)n3)nc2c1	110	-1	-2	-4	0	-3
CC(C)c1nc(CNC(=O)C2CCC(=O)N(CCc3cccc(F)c3)C2)cs1 (stereo not given)	106	7	2	-1	0	-1
OC(COC(c1ccccc1)c1ccccc1)CN1CCN(c2ccccn2)CC1 (stereo not given)	84	0	23*	8	2	-24
COC1=C(NCc2ccc3c(c2)OCO3)C(=O)C(OC)=C(NCc2ccc3c(c2)OCO3)C1=O	-15*	-13	-6	-1	11	·
O=C(CSc1ccc2c(c1)OCCO2)N1CCN(c2ccccc2O)CC1	103	3	1	0	2	·
COc1ccc(C(=O)Nc2ccccc2C(=O)NC(Cc2ccc(O)cc2)C(=O)NNC(=O)c2ccccc2)cc1 (stereo not given)	106	-2	11	5	-8	-2
CCOC(=O)N1CCN(CC(O)COc2c(C)cc(C)cc2C)CC1 (stereo not given)	110	-1	2	3	1	-7
